Source: ChEMBL document CHEMBL5678806, “NMS-P937, an orally available, specific small-molecule polo-like kinase 1 inhibitor with antitumor activity in solid and hematologic malignancies” (Mol Cancer Ther, 2012)

Experiments:
[1] = molecular target: Cyclin-dependent kinase 4/cyclin D1 (Homo sapiens, UniProt P11802); test: Inhibition of CDK4/CycD1 (unknown origin) in presence of [gamma-33P]ATP; format: protein-complex assay
Ephrin type-A receptor 2 = Ephrin type-A receptor 2 (Homo sapiens, UniProt P29317); test: Inhibition of EphA2 (unknown origin) in presence of [gamma-33P]ATP
[2] = molecular target: Tyrosine-protein kinase JAK1 (Homo sapiens, UniProt P23458); test: Inhibition of JAK1 (unknown origin) in presence of [gamma-33P]ATP
Casein kinase 2 [3] = molecular target: T1, Casein kinase 2 (Homo sapiens, UniProt P67870+P68400+P19784+Q8NEV1); test: Inhibition of CK2 (unknown origin) at 10 micromol/L in presence of [gamma-33P]ATP relative to control; format: protein assay; conditions: dose 10.0 µmol/L
[4] = molecular target: Serine/threonine-protein kinase tousled-like 2 (Homo sapiens, UniProt Q86UE8); test: Inhibition of N-terminal 6His-tagged recombinant human TLK2 (388 to end residues) expressed in baculovirus infected Sf21 cells assessed as residual activity at 0.1 uM relative to control
[5] = molecular target: Casein kinase I isoform gamma-2 (Homo sapiens) (UniProt P78368); test: Inhibition of N-terminal 6His-tagged recombinant human CK1gamma2 ( 18 to end residues) expressed in baculovirus infected Sf21 cells assessed as residual activity at 1 uM relative to control
Casein kinase 2 [6] = molecular target: T1, Casein kinase 2; test: Inhibition of alpha-subunit N-terminal 6His- and beta-subunit N-terminal GST-tagged recombinant human CK2 expressed in baculovirus infected Sf21 cells assessed as residual activity at 1 uM relative to control
[7] = molecular target: Macrophage colony-stimulating factor 1 receptor (Homo sapiens) (UniProt P07333); test: Inhibition of N-terminal His6-tagged recombinant human Fms (538 to end residues) expressed in baculovirus infected Sf21 cells assessed as residual activity at 1 uM relative to control
[8] = molecular target: Inhibitor of nuclear factor kappa-B kinase subunit beta (Homo sapiens) (UniProt O14920); test: Inhibition of N-terminal His6 tagged recombinant full-length human IKKbeta expressed in baculovirus infected Sf21 cells assessed as residual activity at 1 uM relative to control
[9] = molecular target: RAC-alpha serine/threonine-protein kinase (Homo sapiens, UniProt P31749); test: Inhibition of N-terminal His6 tagged recombinant full-length human PKBalpha expressed in baculovirus infected Sf21 cells assessed as residual activity at 1 uM relative to control
[10] = molecular target: Ribosomal protein S6 kinase alpha-2 (Homo sapiens) (UniProt Q15349); test: Inhibition of N-terminal His6-tagged recombinant full-length human Rsk3 expressed in Sf21 cells assessed as residual activity at 1 uM relative to control
SK-BR-3 = test: Antiproliferative activity against human SK-BR-3 cells assessed as inhibition of cell growth incubated for 72 hrs by cell-titer glo assay; format: functional, cell-based; conditions: SK-BR-3, 72 h
MDA-MB-231 = test: Antiproliferative activity against human MDA-MB-231 cells assessed as inhibition of cell growth incubated for 72 hrs by cell-titer glo assay; format: functional, cell-based; conditions: MDA-MB-231, 72 h
How it was run: (§1)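 Cells seeded at 10,000–30,000/cm² (adherent) or 100,000/mL (nonadherent) in medium with 10% fetal calf serum; after 24 h, treated in duplicate with serial dilutions for 72 h. Viable cell number read by CellTiter-Glo luminescence; IC50 from sigmoidal fit; at least two independent experiments.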

HCC1954 = test: Antiproliferative activity against human HCC1954 cells assessed as inhibition of cell growth incubated for 72 hrs by cell-titer glo assay; format: functional, cell-based; conditions: HCC1954, 72 h; how it was run: as §1
BT-549 = test: Antiproliferative activity against human BT-549 cells assessed as inhibition of cell growth incubated for 72 hrs by cell-titer glo assay; format: functional, cell-based; conditions: BT-549, 72 h
How it was run: (§2)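 Cells seeded 10,000–30,000/cm² (adherent) or 100,000/mL (suspension) in medium with 10% fetal calf serum; after 24 h treated in duplicate with serial dilutions for 72 h. Viable cells read by CellTiter-Glo luminescence; IC50 from sigmoidal fit; at least two independent experiments.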

HCC1395 = test: Antiproliferative activity against human HCC1395 cells assessed as inhibition of cell growth incubated for 72 hrs by cell-titer glo assay; format: functional, cell-based; conditions: HCC1395, 72 h; how it was run: as §1
NCI-H2170 = test: Antiproliferative activity against human NCI-H2170 cells assessed as inhibition of cell growth incubated for 72 hrs by cell-titer glo assay; format: functional, cell-based; conditions: NCI-H2170, 72 h
How it was run: (§3)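 Cells from ATCC or ECACC, kept in supplier-recommended medium with 1% penicillin-streptomycin at 37°C, 5% CO₂. Seeded at 10,000–30,000/cm² (adherent) or 100,000/mL (nonadherent) in medium with 10% fetal calf serum. Dosed after 24 h in duplicate with serial dilutions. Viable cells read by CellTiter-Glo 72 h later. IC50 from sigmoidal fit. At least two independent experiments.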

NCI-H838 = test: Antiproliferative activity against human NCI-H838 cells assessed as inhibition of cell growth incubated for 72 hrs by cell-titer glo assay; format: functional, cell-based; conditions: NCI-H838, 72 h; how it was run: as §3
A549 = test: Antiproliferative activity against human A549 cells assessed as inhibition of cell growth incubated for 72 hrs by cell-titer glo assay; format: functional, cell-based; conditions: A549, 72 h; how it was run: as §2
EKVX = test: Antiproliferative activity against human EKVX cells assessed as inhibition of cell growth incubated for 72 hrs by cell-titer glo assay; format: functional, cell-based; how it was run: as §2
HOP-62 = test: Antiproliferative activity against human HOP-62 cells assessed as inhibition of cell growth incubated for 72 hrs by cell-titer glo assay; format: functional, cell-based; conditions: HOP-62, 72 h; how it was run: as §1
[11] = Antiproliferative activity against human A2780cis cells assessed as inhibition of cell growth incubated for 72 hrs by cell-titer glo assay; format: functional, cell-based; how it was run: as §2
OVCAR-8 = test: Antiproliferative activity against human OVCAR-8 cells assessed as inhibition of cell growth incubated for 72 hrs by cell-titer glo assay; format: functional, cell-based; conditions: OVCAR-8, 72 h; how it was run: as §3
1A9 = test: Antiproliferative activity against human 1A9 cells assessed as inhibition of cell growth incubated for 72 hrs by cell-titer glo assay; format: functional, cell-based; conditions: 1A9, 72 h; how it was run: as §2
DU-145 = test: Antiproliferative activity against human DU-145 cells assessed as inhibition of cell growth incubated for 72 hrs by cell-titer glo assay; format: functional, cell-based; conditions: DU-145, 72 h; how it was run: as §2
[12] = Antiproliferative activity against human GM14788 cells assessed as inhibition of cell growth incubated for 72 hrs by cell-titer glo assay; format: functional, cell-based; conditions: GM14788, 72 h; how it was run: as §1
[13] = Cmax in nu/nu mouse at 10 mg/kg, po by LC-MS analysis; format: ADME, organism-based; conditions: in vivo
[14] = Tmax in Sprague-Dawley rat at 10 mg/kg, po by LC-MS analysis; format: ADME, organism-based; conditions: in vivo
A2780 = test: Induction of cell cycle arrest in human A2780 cells assessed as accumulation of cells in G2/M phase by measuring PLK1 phosphorylation on Thr210 incubated for 24 hrs by Western blotting analysis; format: functional, cell-based; conditions: dose 0.02-0.2 µmol/L
How it was run: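 A2780 ovarian carcinoma cells treated 24 h with a range of concentrations, with DMSO and nocodazole controls. 20 µg protein extract separated by SDS-PAGE and immunoblotted with chemiluminescent detection. Probed for total and phospho-Thr210 PLK1, phospho-Ser10 histone H3, phospho-Thr199 NPM and phospho-Tyr15 CDK1. Total NPM, tubulin and total CDK1 served as loading controls.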

Sequence of Tyrosine-protein kinase JAK1 (P23458 whole entry): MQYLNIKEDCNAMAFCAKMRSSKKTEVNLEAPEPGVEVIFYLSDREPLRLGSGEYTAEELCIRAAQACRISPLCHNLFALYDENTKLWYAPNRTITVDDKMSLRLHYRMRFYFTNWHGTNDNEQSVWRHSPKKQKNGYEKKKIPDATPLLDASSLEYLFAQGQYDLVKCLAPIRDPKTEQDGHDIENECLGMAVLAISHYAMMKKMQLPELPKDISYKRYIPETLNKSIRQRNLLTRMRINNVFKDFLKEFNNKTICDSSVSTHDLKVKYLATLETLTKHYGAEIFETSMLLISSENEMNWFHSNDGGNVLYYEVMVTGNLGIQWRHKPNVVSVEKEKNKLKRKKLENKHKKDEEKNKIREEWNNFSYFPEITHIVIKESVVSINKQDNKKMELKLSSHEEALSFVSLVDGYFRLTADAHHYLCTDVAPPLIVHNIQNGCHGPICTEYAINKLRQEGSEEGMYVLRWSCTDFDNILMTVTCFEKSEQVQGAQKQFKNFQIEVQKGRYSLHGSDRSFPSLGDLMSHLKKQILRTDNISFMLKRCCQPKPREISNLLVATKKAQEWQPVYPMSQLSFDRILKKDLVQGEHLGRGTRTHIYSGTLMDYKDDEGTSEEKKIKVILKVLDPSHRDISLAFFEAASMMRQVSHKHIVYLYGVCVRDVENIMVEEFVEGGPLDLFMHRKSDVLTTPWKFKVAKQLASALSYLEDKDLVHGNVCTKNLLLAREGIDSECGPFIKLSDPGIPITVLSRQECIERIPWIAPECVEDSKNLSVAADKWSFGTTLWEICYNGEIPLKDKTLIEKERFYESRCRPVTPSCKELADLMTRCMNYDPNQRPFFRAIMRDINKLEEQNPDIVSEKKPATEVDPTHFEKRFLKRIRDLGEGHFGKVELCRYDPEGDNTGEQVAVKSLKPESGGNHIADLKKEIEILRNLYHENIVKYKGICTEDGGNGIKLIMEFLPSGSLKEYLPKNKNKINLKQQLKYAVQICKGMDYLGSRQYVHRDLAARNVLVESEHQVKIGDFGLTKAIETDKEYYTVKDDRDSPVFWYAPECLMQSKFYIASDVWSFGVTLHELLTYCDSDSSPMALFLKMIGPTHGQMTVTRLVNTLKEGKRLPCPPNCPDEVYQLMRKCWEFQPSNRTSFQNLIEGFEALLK
Sequence of Casein kinase I isoform gamma-2 (Homo sapiens) (P78368 whole entry, looked up, canonical isoform): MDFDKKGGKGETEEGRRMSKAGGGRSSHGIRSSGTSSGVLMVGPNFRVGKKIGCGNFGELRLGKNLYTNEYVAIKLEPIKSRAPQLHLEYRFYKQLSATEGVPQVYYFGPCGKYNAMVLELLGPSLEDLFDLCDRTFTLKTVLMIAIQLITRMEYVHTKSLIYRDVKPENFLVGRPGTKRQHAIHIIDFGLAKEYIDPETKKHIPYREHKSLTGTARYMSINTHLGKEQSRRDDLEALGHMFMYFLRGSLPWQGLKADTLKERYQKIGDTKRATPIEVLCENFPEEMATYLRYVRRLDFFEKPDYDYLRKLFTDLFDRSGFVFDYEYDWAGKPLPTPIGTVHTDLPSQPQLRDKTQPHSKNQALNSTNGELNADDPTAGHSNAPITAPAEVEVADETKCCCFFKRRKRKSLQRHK
Sequence of Ephrin type-A receptor 2 (P29317 whole entry): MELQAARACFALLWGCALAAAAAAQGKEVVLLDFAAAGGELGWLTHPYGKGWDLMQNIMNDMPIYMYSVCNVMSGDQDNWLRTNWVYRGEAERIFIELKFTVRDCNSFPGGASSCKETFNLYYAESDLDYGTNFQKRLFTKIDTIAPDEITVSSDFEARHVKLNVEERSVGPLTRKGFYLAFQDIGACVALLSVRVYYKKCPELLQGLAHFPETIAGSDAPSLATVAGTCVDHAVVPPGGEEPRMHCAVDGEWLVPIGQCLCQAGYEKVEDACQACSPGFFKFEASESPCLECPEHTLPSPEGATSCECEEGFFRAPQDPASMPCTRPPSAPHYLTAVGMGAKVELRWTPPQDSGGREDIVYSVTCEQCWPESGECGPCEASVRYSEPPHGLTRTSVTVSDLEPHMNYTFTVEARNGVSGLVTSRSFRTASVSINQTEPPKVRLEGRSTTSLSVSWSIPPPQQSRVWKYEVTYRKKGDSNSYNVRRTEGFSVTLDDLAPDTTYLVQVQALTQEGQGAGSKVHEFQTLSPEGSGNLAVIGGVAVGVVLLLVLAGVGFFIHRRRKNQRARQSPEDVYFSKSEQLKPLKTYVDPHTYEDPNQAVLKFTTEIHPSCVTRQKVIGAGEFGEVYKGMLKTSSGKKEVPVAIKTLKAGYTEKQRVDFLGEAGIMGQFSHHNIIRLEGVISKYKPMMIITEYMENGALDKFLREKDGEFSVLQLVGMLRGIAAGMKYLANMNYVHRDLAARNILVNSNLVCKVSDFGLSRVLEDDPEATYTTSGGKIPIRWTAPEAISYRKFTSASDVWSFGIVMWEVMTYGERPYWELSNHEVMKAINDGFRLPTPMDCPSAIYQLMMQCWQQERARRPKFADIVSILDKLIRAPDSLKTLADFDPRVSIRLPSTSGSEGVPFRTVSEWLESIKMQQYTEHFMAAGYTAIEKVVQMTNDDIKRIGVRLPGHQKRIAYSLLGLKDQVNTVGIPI
Sequence of RAC-alpha serine/threonine-protein kinase (P31749 whole entry): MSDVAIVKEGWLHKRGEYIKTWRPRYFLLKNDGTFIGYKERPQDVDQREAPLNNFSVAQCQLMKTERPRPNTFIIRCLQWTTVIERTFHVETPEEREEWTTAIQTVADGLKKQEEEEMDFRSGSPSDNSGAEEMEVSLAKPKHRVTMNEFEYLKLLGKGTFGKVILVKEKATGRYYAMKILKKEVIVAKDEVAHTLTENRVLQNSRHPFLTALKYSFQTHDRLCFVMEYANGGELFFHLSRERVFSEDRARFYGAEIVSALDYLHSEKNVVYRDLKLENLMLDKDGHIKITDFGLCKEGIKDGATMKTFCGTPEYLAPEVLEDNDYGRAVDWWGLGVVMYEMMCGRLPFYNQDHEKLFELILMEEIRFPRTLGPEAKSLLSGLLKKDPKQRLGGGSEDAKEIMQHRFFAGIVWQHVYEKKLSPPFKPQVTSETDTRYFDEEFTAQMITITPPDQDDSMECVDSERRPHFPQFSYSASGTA
Sequence of Macrophage colony-stimulating factor 1 receptor (Homo sapiens) (P07333 whole entry): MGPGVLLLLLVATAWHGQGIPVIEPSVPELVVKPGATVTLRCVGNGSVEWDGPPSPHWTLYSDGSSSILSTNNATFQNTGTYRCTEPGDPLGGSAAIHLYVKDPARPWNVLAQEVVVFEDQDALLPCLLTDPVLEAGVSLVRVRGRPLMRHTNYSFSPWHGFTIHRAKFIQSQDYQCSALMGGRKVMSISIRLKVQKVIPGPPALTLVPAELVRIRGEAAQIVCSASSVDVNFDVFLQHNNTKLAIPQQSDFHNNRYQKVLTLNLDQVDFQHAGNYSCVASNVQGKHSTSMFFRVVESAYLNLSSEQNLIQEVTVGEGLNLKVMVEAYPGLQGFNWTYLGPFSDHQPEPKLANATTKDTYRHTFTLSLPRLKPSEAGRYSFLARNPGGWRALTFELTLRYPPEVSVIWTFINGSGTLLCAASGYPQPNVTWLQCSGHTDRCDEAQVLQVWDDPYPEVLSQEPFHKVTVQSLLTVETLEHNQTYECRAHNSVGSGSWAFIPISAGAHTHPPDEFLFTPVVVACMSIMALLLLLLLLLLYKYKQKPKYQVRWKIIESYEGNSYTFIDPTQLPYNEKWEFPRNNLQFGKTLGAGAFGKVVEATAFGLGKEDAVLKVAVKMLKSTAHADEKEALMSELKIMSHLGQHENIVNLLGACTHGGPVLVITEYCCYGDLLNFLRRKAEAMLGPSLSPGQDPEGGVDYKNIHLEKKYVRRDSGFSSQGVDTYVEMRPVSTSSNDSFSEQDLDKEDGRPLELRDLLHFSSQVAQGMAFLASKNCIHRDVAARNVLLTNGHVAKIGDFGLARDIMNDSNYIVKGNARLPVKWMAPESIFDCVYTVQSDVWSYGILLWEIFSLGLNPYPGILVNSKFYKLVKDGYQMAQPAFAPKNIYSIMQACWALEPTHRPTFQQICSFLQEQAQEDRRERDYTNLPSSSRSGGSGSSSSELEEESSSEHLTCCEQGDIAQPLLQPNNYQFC
Sequence of Cyclin-dependent kinase 4/cyclin D1 (P11802 whole entry): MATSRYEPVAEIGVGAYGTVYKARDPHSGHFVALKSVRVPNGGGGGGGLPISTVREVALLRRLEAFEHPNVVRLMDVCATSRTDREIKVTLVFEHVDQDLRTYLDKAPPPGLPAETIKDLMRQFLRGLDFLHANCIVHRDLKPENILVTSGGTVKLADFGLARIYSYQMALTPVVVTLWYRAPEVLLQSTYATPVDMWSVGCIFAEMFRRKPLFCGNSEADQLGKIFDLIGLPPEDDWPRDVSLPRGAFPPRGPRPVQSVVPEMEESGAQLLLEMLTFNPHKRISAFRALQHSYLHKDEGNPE
Sequence of Cyclin-dependent kinase 4/cyclin D1 (P24385 whole entry, further chain): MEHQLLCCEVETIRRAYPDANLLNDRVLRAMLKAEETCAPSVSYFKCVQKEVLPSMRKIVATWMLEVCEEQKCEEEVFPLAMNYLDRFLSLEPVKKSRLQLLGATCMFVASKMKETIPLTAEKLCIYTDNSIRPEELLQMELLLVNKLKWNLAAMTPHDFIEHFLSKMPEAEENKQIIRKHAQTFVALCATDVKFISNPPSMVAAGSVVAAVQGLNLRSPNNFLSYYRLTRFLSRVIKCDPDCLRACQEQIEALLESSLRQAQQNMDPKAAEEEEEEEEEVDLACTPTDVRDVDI

CN1CCN(c2ccc(OC(F)(F)F)c(Nc3ncc4c(n3)-c3c(c(C(N)=O)nn3CCO)CC4)c2)CC1 [ONVANSERTIB]
IC50 [1]: > 10000 nM | IC50 (Ephrin type-A receptor 2): > 10000 nM | IC50 [2]: > 10000 nM | inhibition (Casein kinase 2 [3]): 89.7% | Activity [4]: 182% | Activity [5]: 69% | Activity (Casein kinase 2 [6]): 42% | Activity [7]: 90% | Activity [8]: 127% | Activity [9]: 88% | Activity [10]: 84% | IC50 (SK-BR-3): 35 nM | IC50 (MDA-MB-231): 172 nM | IC50 (HCC1954): 15 nM | IC50 (BT-549): 49 nM | IC50 (HCC1395): 49 nM | IC50 (NCI-H2170): 15 nM | IC50 (NCI-H838): 119 nM | IC50 (A549): 175 nM | IC50 (EKVX): 196 nM | IC50 (HOP-62): 209 nM | IC50 [11]: 48 nM | IC50 (OVCAR-8): 59 nM | IC50 (1A9): 62 nM | IC50 (DU-145): 252 nM | IC50 [12]: 82 nM | Cmax [13]: 600 nM | Tmax [14]: 3 h | Activity (A2780): Dose-Dependent Effect
